This experiment concerns Cavia porcellus. Description: Maximum increase in the coronary flow of isolated guinea pig heart when a dose of 10 ug/heart is administered. It is filed as functional. A digest of the protocol:
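Langendorff-perfused isolated guinea pig heart, with Krebs-Henseleit fluid gassed with 95% O2/5% CO2, at 34 ± 1 °C and 60 cm H2O perfusion pressure. Compound was dissolved in propylene glycol at 100 μg/mL and infused at 0.1 mL/min. Coronary flow was read by electromagnetic flowmeter before and after infusion and expressed as percentage gain; mean ± SE of five experiments.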

`CCOP(=O)(OCC)OCc1ccc(-c2nc3ccccc3s2)cc1`: the “Max increase in coronary flow” value worked out at 47.7%.
`CCOP(=O)(Cc1ccc(-c2nc(-c3ccccc3)c(-c3ccccc3)s2)cc1)OCC`: the “Max increase in coronary flow” value came out at 23%.
With `CCOP(=O)(OCC)c1ccc(-c2nc3ccccc3s2)cc1` the figure was 27.2%.
`CCOP(=O)(Cc1ccc(-c2nc3ccccc3[nH]2)nc1)OCC`: the “Max increase in coronary flow” value is on record as 27.1%.
In the case of `CCOP(=O)(CCc1ccc(-c2nc3ccccc3s2)cc1)OCC`, the “Max increase in coronary flow” value stood at 40.7%.
On to `CCOP(=O)(/C=C/c1ccc(-c2nc3ccccc3s2)cc1)OCC`, for which the “Max increase in coronary flow” value amounted to 49.5%.
As to `CCOP(=O)(CCOc1ccc(-c2nc3ccccc3s2)cc1)OCC`, the “Max increase in coronary flow” value is recorded as 27.2%.
With `CCOP(=O)(Cc1ccc(-c2nc3ccccc3s2)s1)OCC` the figure was 51.1%; with `CCOP(=O)(Cc1ccc(-c2nc3ccccc3s2)nc1)OCC`, 94%.
As for `CCOP(=O)(Cc1cccnc1)OCC`, the “Max increase in coronary flow” value is 21.4%.
For the compound `CCOP(=O)(Cc1ccc(-c2nc(-c3ccccc3)cs2)cc1)OCC`, the “Max increase in coronary flow” value worked out at 60.3%.
Regarding `CCOP(=O)(Cc1ccc(-c2nc3ccccc3o2)nc1)OCC`, the “Max increase in coronary flow” value is 38.7%.
As for `CCOP(=O)(Cc1ccc(-c2nccs2)nc1)OCC`, the “Max increase in coronary flow” value is reported as 23.2%.
As for `CCOP(=O)(Cc1ccc(-c2nc3ccccc3s2)cc1)OCC` [FOSTEDIL], the figure is 79.9%.

The values above are taken from ChEMBL document CHEMBL1124524, “Organic phosphorus compounds. 2. Synthesis and coronary vasodilator activity of (benzothiazolylbenzyl) phosphonate derivatives” (1989).
